The structures appear in SMILES notation. Bounds are passed on as bounds.

System in one data set: not listed separately
As to the kind of experiment: Inhibition of pig brain tubulin polymerization at 5 uM measured after 45 mins by turbidimetry based spectrophotometric method relative to control. In kind it is tissue-based, Sus scrofa. The conditions noted are these: 0.75 h.
With `CNc1nc2ccccc2n2c(-c3cccc(OC)c3)cnc12`, the “inhibition (INH)” value turned out to be 84%.

The test system of a further data set is A-375. As to the kind of experiment: Antiproliferative activity against human A-375 cells assessed as reduction in cell viability measured after 96 hrs by MTT assay. In kind it is functional, cell-based. The conditions noted are these: Homo sapiens, A-375, 96 h. The gist of the method: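 A375 cells in RPMI-1640 with 10% heat-inactivated FBS, 2 mM L-glutamine and antibiotics, 37°C, 5% CO₂. Seeded at 5000 cells/well and attached overnight, then exposed to 10⁻⁵–3.2.10⁻⁹ M in 0.15% DMSO/medium for 96 h. MTT at 0.5 mg/ml final for 4 h, formazan dissolved in 10% SDS/0.01 M HCl, OD 570 nm. At least three experiments in triplicate; IC50 from sigmoidal dose–response curves.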
A general note: Tetrazolium dyes change colour on reduction, which living cells bring about.
Regarding `CNc1nc2cc(OC(F)(F)F)ccc2n2c(-c3ccc(O)c(O)c3)cnc12`, the half-inhibitory concentration (IC50) (usually the midpoint of a concentration-inhibition curve) worked out at 199 nM. On the same count and under the same terms, next, `NCCNc1nc2ccccc2n2c(-c3ccc(O)c(O)c3)cnc12` [listing 1 of 2 here]: 1280 nM; `CNc1nc2ccccc2n2c(-c3ccc(OC)c(OC)c3)cnc12`: 193 nM. With `CN(C)c1nc2ccccc2n2c(-c3ccc(O)c(O)c3)cnc12`, the IC50 came out at 30 nM. As to `Nc1nccn2c(-c3ccc(O)c(O)c3)cnc12`, the IC50 was greater than 10000 nM. As to `COc1ccc(-c2cnc3c(NCCCNC(=O)OC(C)(C)C)nc4ccccc4n23)cc1OC`, the IC50 is greater than 10000 nM. Still for that read-out and setting: next, `COc1ccc(-c2cnc3c(NCCCCCCNC(=O)OC(C)(C)C)nc4ccccc4n23)cc1OC`: greater than 10000 nM; `COc1ccc(-c2cnc3c(N4CCN(C(=O)OC(C)(C)C)CC4)nc4ccccc4n23)cc1OC`: greater than 10000 nM; `CNc1nccn2c(-c3ccc(OC)c(OC)c3)cnc12`: greater than 10000 nM.

For `Nc1nc2ccccc2n2c(-c3ccc(O)c(O)c3)cnc12`, the IC50 came to 60 nM.

Regarding `Oc1ccc(-c2cnc3c(O)nc4ccccc4n23)cc1O`, the concentration for half-maximal inhibition (IC50) was greater than 10000 nM. On the same count and under the same terms, for `CNc1nccn2c(-c3ccc(O)c(O)c3)cnc12` the value was greater than 10000 nM.

With `CNc1nc2ccc(C(F)(F)F)cc2n2c(-c3ccc(O)c(O)c3)cnc12`, the IC50 is greater than 10000 nM. `COc1ccc(-c2cnc3c(NCCNC(=O)OC(C)(C)C)nc4ccccc4n23)cc1OC`: the concentration for half-maximal inhibition (IC50) was greater than 10000 nM. On the same count and under the same terms, for `Oc1ccc(-c2cnc3c(N4CCNCC4)nc4ccccc4n23)cc1O` the value was greater than 10000 nM; for `CNc1nc2cc(OC(F)(F)F)ccc2n2c(-c3ccc(OC)c(OC)c3)cnc12`, 3490 nM; for `CNc1nc2cc(C(F)(F)F)ccc2n2c(-c3ccc(O)c(O)c3)cnc12`, 6910 nM. For the compound `COc1ccc(-c2cnc3c(N(C)C)nc4ccccc4n23)cc1OC`, the IC50 came to 414 nM.

Regarding `NCCCCCCNc1nc2ccccc2n2c(-c3ccc(O)c(O)c3)cnc12`, the half-maximal inhibitory concentration (IC50) is 5690 nM. Consider `NCCCNc1nc2ccccc2n2c(-c3ccc(O)c(O)c3)cnc12`, for which the half-maximal inhibitory concentration (IC50) was determined as 5590 nM. As to `CNc1nc2ccccc2n2c(-c3cccc(OC)c3)cnc12`, the half-maximal inhibitory concentration (IC50) came out at 383 nM. Same read-out and setting: next, `COc1ccc(-c2cnc3c(OC)nc4ccccc4n23)cc1OC`: 2930 nM; `CNc1nc2ccc(C(F)(F)F)cc2n2c(-c3ccc(OC)c(OC)c3)cnc12`: greater than 10000 nM. For the compound `COc1ccc(-c2cnc3c(N)nccn23)cc1OC`, the half-inhibitory concentration (IC50) was greater than 10000 nM.

`CNc1nc2ccccc2n2c(Br)cnc12`: the half-inhibitory concentration (IC50) came out at 2350 nM. As for `CNc1nc2ccccc2n2ccnc12`, the half-inhibitory concentration (IC50) is greater than 10000 nM.

Staying with this data set, now noted: a-375.
Regarding `NCCNc1nc2ccccc2n2c(-c3ccc(O)c(O)c3)cnc12` [listing 2 of 2 here], the half-inhibitory concentration (IC50) came to 1700 nM.

The next data set relates to MeWo. Kind of data set: Antiproliferative activity against human MeWo cells assessed as reduction in cell viability measured after 96 hrs by MTT assay. In kind it is functional, cell-based.
Settings: not given
Take `CNc1nc2ccccc2n2c(-c3cccc(OC)c3)cnc12`: the IC50 came out at 125 nM.

A further data set relates to A2058. As to the kind of experiment: Antiproliferative activity against human A2058 cells assessed as reduction in cell viability measured after 96 hrs by MTT assay. In kind it is functional, cell-based. The conditions noted are these: A2058, 96 h.
In the case of `CNc1nc2ccccc2n2c(-c3cccc(OC)c3)cnc12`, the IC50 amounted to 185 nM.

In the next data set the test system is IPC-298. Kind of data set: Antiproliferative activity against human IPC-298 cells assessed as reduction in cell viability measured after 96 hrs by MTT assay. The conditions noted are these: IPC-298, 96 h. In kind it is functional, cell-based.
`CNc1nc2ccccc2n2c(-c3cccc(OC)c3)cnc12`: the half-inhibitory concentration (IC50) is 469 nM.

Source of the values: ChEMBL document CHEMBL4732121, “Imidazo[1,2-a]quinoxalines for melanoma treatment with original mechanism of action” (Eur J Med Chem, 2021).
